# ChEMBL document CHEMBL4834428
# B1: NAD-dependent protein deacetylase sirtuin-1 (Homo sapiens), Q96EB6 (protein)
# chain: MADEAALALQPGGSPSAAGADREAASSPAGEPLRKRPRRDGPGLERSPGEPGGAAPEREVPAAARGCPGAAAAALWREAEAEAAAAGGEQEAQATAAAGEGDNGPGLQGPSREPPLADNLYDEDDDDEGEEEEEAAAAAIGYRDNLLFGDEIITNGFHSCESDEEDRASHASSSDWTPRPRIGPYTFVQQHLMIGTDPRTILKDLLPETIPPPELDDMTLWQIVINILSEPPKRKKRKDINTIEDAVKLLQECKKIIVLTGAGVSVSCGIPDFRSRDGIYARLAVDFPDLPDPQAMFDIEYFRKDPRPFFKFAKEIYPGQFQPSLCHKFIALSDKEGKLLRNYTQNIDTLEQVAGIQRIIQCHGSFATASCLICKYKVDCEAVRGDIFNQVVPRCPRCPADEPLAIMKPEIVFFGENLPEQFHRAMKYDKDEVDLLIVIGSSLKVRPVALIPSSIPHEVPQILINREPLPHLHFDVELLGDCDVIINELCHRLGGEYAKLCCNPVKLSEITEKPPRTQKELAYLSELPPTPLHVSEDSSSPERTSPPDSSVIVTLLDQAAKSNDDLDVSESKGCMEEKPQEVQTSRNVESIAEQMENPDLKNVGSSTGEKNERTSVAGTVRKCWPNRVAKEQISRRLDGNQYLFLPPNRYIFHGAEVYSDSEDDVLSSSSCGSNSDSGTCQSPSLEEPMEDESEIEEFYNGLEDEPDVPERAGGAGFGTDGDDQEAINEAISVKQEVTDMNYPSNKS
# What was measured:
# [1] = substrate: N#Cc1ccccc1CN1CC(C(N)=O)Oc2ccccc21; settings: Homo sapiens; dose 200.0 nM, time 30.0 min
# [2] = substrate: N#Cc1ccccc1CN1CC(C(N)=O)Oc2ccccc21; settings: Homo sapiens; dose 100.0 nM, time 30.0 min
# [3] = substrate: N#Cc1ccccc1CN1CC(C(N)=O)Oc2ccccc21; settings: Homo sapiens; dose 400.0 nM, time 30.0 min
# [4] = substrate: N#Cc1ccccc1CN1CC(C(N)=O)Oc2ccccc21; settings: Homo sapiens; dose 100.0 nM, time 30.0 min; remark: listed apart in the source
# [5] = compound: N#Cc1ccccc1CN1CC(C(N)=O)Oc2ccccc21; experiment: Uncompetitive inhibition of His6-tagged SIRT1 (unknown origin) expressed in Escherichia coli BL21 (DE3) assessed as change in Km at 1600 nM measured every 2 mins for 30 mins in presence of NAD+ and ATP by […] based Michaelis-Menten analysis (reference value: 54.3 to 57.6 uM); settings: Homo sapiens
# In short: (§1)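 Continuous assay, triplicates: 100 nM His6-SirT1 catalytic domain, ~270 nM FLucK529ac, inhibitor 100–1600 nM in sirtuin buffer 2 plus luciferase buffer (0.5 mM ATP, 0.5 mM luciferin, pH 7.8).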
# [6] = substrate: N#Cc1ccccc1CN1CC(C(N)=O)Oc2ccccc21; settings: Homo sapiens; dose 400.0 nM, time 30.0 min; remark: listed apart in the source
# [7] = compound: N#Cc1ccccc1CN1CC(C(N)=O)Oc2ccccc21; experiment: Uncompetitive inhibition of His6-tagged SIRT1 (unknown origin) expressed in Escherichia coli BL21 (DE3) assessed as change in Km at 800 nM measured every 2 mins for 30 mins in presence of NAD+ and ATP by […] based Michaelis-Menten analysis (reference value: 54.3 to 57.6 uM); settings: Homo sapiens
# In short: as §1
# [8] = compound: N#Cc1ccccc1CN1CC(C(N)=O)Oc2ccccc21; experiment: Uncompetitive inhibition of His6-tagged SIRT1 (unknown origin) expressed in Escherichia coli BL21 (DE3) assessed as change in Vmax at 1600 nM measured every 2 mins for 30 mins in presence of NAD+ and ATP by […] based Michaelis-Menten analysis (reference value: 860 to 1326 AU/min); settings: Homo sapiens
# In short: as §1
# [9] = substrate: N#Cc1ccccc1CN1CC(C(N)=O)Oc2ccccc21; settings: Homo sapiens; dose 200.0 nM, time 30.0 min; remark: listed apart in the source
# [10] = compound: N#Cc1ccccc1CN1CC(C(N)=O)Oc2ccccc21; experiment: Uncompetitive inhibition of His6-tagged SIRT1 (unknown origin) expressed in Escherichia coli BL21 (DE3) assessed as change in Vmax at 800 nM measured every 2 mins for 30 mins in presence of NAD+ and ATP by […] based Michaelis-Menten analysis (reference value: 860 to 1326 AU/min); settings: Homo sapiens
# In short: as §1
protein,measurement,setting,value
B1,Vmax,[1],673 AU/min
same,Vmax,[2],864 AU/min
same,Vmax,[3],522 AU/min
same,Km,[4],47.7 µM
same,Km,[5],4.9 µM
same,Km,[6],23.8 µM
same,Km,[7],10 µM
same,Vmax,[8],208 AU/min
same,Km,[9],34.6 µM
same,Vmax,[10],304 AU/min
